Active and inactive are the calls of the source. No cut-off for these calls is given here.

Series [1] in a line: Dissociation constant, pKa of the compound. It is filed as physicochemical.
In series [2] the target is T1, Beta-secretase 1 (Homo sapiens, UniProt P56817). Put plainly: Inhibition of human recombinant BACE1 using fluorescent Mca-Ser-Glu-Val-Asn-Leu-Asp-Ala-Glu-Phe-Lys(Dnp)-OH peptide as substrate after 1 hr by spectroflurorimeter analysis.
Series [3] concerns the target T1, Beta-secretase 1. As to the kind of experiment: Inhibition of human BACE1-mediated amyloid beta 42 secretion in human SKNBE2 cells expressing human APP695 after 18 hrs by sandwich alphalisa assay. Type of series: cell-based.
For series [4], the target named is T1, Beta-secretase 1. As to the kind of experiment: Inhibition of human BACE1-mediated amyloid beta TOT secretion in human SKNBE2 cells expressing human APP695 after 18 hrs by sandwich alphalisa assay. Type of series: cell-based. Summed up:
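SKNBE2 human neuroblastoma cells expressing wild-type hAPP695 exposed to diluted compound for 18 h; secreted AβTOT in medium quantified by sandwich AlphaLISA using biotinylated AbN/25 on streptavidin beads and 4G8 detection antibody.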

The nature of series [5]: Plasma concentration in mouse at 30 mg/kg, sc after 1 hr. Type of series: ADME, organism-based. Further details: dose 30 mg/kg, route subcutaneous. The procedure, abridged:
(§1)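 Mice dosed subcutaneously; brain and plasma drug levels measured at 1, 2 and 4 h post-dose, brain in ng/g, plasma in ng/ml.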

Series [6] can be described thus: Plasma concentration in mouse at 30 mg/kg, sc after 2 hrs. Type of series: ADME, organism-based. Further details: dose 30 mg/kg, route subcutaneous. The procedure, abridged:
as §1

Series [7] in a line: Plasma concentration in mouse at 30 mg/kg, sc after 4 hrs. Type of series: ADME, organism-based. Further details: dose 30 mg/kg, route subcutaneous. The procedure, abridged: as §1
A short description of series [8]: Drug uptake in mouse brain at 30 mg/kg, sc after 1 hr. It is filed as ADME, organism-based. Further details: dose 30 mg/kg, route subcutaneous. The settings on record: read-out: Drug uptake. Summed up: as §1
A short description of series [9]: Drug uptake in mouse brain at 30 mg/kg, sc after 2 hrs. Type of series: ADME, organism-based. Further details: dose 30 mg/kg, route subcutaneous. The settings on record: read-out: Drug uptake. The procedure, abridged:
as §1

Series [10] can be described thus: Drug uptake in mouse brain at 30 mg/kg, sc after 4 hrs. Type of series: ADME, organism-based. Also noted: dose 30 mg/kg, route subcutaneous. As to conditions: read-out: Drug uptake. Summed up: as §1
Series [11] relates to Mus musculus. Put plainly: Antialzheimer activity in CD1 mouse brain assessed as reduction of amyloid beta TOT production at 30 mg/kg, sc after 2 hrs using fluorogenic peroxidase as substrate by ELISA. Type of series: functional, organism-based. Further details: dose 30 mg/kg. The procedure, abridged:
(§2)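 Male CD1 mice (22-28 g), fasted overnight, given single subcutaneous dose in 20% hydroxypropyl β-cyclodextrin; vehicle/untreated controls. Soluble AβTOT by sandwich ELISA (capture JRF/rAb/2, biotinylated 4G8), Aβ1-40 standards 10000–0.3 pg/ml, overnight 4 °C, QuantaBlu fluorogenic read-out.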

In series [12] the test system is Mus musculus. Put plainly: Antialzheimer activity in CD1 mouse brain assessed as reduction of amyloid beta TOT production at 30 mg/kg, sc after 4 hrs using fluorogenic peroxidase as substrate by ELISA. Type of series: functional, organism-based. Also noted: dose 30 mg/kg. Summed up: as §2
A short description of series [13]: Plasma concentration in mouse at 60 mg/kg, sc after 2 hrs. Also noted: dose 60 mg/kg, route subcutaneous. It is filed as ADME, organism-based. Summed up:
as §1

Series [14] in a line: Plasma concentration in mouse at 60 mg/kg, sc after 4 hrs. It is filed as ADME, organism-based. Further details: dose 60 mg/kg, route subcutaneous. Summed up:
as §1

The nature of series [15]: Drug uptake in mouse brain at 60 mg/kg, sc after 1 hr. The settings on record: read-out: Drug uptake. It is filed as ADME, organism-based. Also noted: dose 60 mg/kg, route subcutaneous. The procedure, abridged: as §1
Series [16] is described as follows: Drug uptake in mouse brain at 60 mg/kg, sc after 2 hrs. As to conditions: read-out: Drug uptake. Type of series: ADME, organism-based. Also noted: dose 60 mg/kg, route subcutaneous. The procedure, abridged:
as §1

A short description of series [17]: Drug uptake in mouse brain at 60 mg/kg, sc after 4 hrs. Type of series: ADME, organism-based. Further details: dose 60 mg/kg, route subcutaneous. The settings on record: read-out: Drug uptake. The procedure, abridged:
as §1

The test system of series [18] is Mus musculus. Put plainly: Antialzheimer activity in CD1 mouse brain assessed as reduction of amyloid beta TOT production at 60 mg/kg, sc after 1 hr using fluorogenic peroxidase as substrate by ELISA. It is filed as functional. Further details: scale not given: the % may be the effect or the level left. As to conditions: route subcutaneous. The procedure, abridged: as §2

Series [19] concerns Mus musculus. As to the kind of experiment: Antialzheimer activity in CD1 mouse brain assessed as reduction of amyloid beta TOT production at 60 mg/kg, sc after 2 hrs using fluorogenic peroxidase as substrate by ELISA. It is filed as functional. As to conditions: route subcutaneous. Also noted: scale not given: the % may be the effect or the level left. The procedure, abridged:
as §2

Series [20] has as its system Mus musculus. As to the kind of experiment: Antialzheimer activity in CD1 mouse brain assessed as reduction of amyloid beta TOT production at 60 mg/kg, sc after 4 hrs using fluorogenic peroxidase as substrate by ELISA. The settings on record: route subcutaneous. It is filed as functional. Further details: scale not given: the % may be the effect or the level left. Summed up: as §2

A short description of series [21]: Plasma concentration in mouse at 60 mg/kg, sc after 1 hr. Type of series: ADME, organism-based. Further details: dose 60 mg/kg, route subcutaneous. The procedure, abridged: as §1
The test system of series [22] is Mus musculus. As to the kind of experiment: Antialzheimer activity in CD1 mouse brain assessed as reduction of amyloid beta TOT production at 30 mg/kg, sc after 1 hr using fluorogenic peroxidase as substrate by ELISA. It is filed as functional. Further details: scale not given: the % may be the effect or the level left. The settings on record: route subcutaneous. Summed up: as §2

T1 sequence (P56817 whole entry): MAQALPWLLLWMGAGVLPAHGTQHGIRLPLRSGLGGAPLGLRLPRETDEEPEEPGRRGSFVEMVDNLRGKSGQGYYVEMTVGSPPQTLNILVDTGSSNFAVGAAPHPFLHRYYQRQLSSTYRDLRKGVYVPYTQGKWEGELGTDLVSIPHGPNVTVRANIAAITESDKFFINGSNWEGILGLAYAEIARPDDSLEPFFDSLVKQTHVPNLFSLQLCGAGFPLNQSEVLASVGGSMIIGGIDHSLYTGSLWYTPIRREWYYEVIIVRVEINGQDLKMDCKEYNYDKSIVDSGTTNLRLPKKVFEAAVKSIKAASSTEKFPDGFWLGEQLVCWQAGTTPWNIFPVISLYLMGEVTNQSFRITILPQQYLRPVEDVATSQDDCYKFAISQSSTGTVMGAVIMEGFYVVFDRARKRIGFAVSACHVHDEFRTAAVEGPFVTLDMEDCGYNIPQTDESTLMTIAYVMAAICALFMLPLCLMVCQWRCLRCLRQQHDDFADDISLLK

As for `CN1CC(C)(c2cccc(NC(=O)c3ccc(Cl)cn3)c2)N=C(N)C1=O` (single isomer, unassigned; enantiomer 1), in [1], the pKa worked out at 7.6. The figures for the IC50 at Beta-secretase 1 [2], against Beta-secretase 1 [3] and at Beta-secretase 1 [4] were greater than 30000 nM, greater than 10000 nM and greater than 10000 nM, respectively.
In series [1], `CN1CC(N)=NC(C)(c2cccc(NC(=O)c3ccc(C(F)(F)F)cn3)c2)C1=O` (stereo not given) displayed a pKa of less than 8. The values for the half-inhibitory concentration (IC50) on Beta-secretase 1 [2], against Beta-secretase 1 [3] and against Beta-secretase 1 [4] were 1380 nM, 68 nM and 79 nM, respectively.
On the same counts, the results for `CN1CC(N)=NC(C)(c2cccc(NC(=O)c3ccc(C#N)cn3)c2)C1=O` (stereo not given) are less than 8, 813 nM, 186 nM and 151 nM.
As for `Cc1cnc(C(=O)Nc2cccc(C3(C)N=C(N)CN(C)C3=O)c2)cn1` (stereo not given), in series [1], the pKa was less than 8. Moreover, the half-inhibitory concentration (IC50) stood at 7080 nM at Beta-secretase 1 [2], 1260 nM against Beta-secretase 1 [3] and 1150 nM against Beta-secretase 1 [4].
With `CN1CC(N)=NC(C)(c2cccc(NC(=O)c3ccc(Cl)cn3)c2)C1=O` (racemic), the pKa in series [1] turned out to be 7.8. Also, the concentration at 1 h in series [5] was 4630 ng/mL; in [8], 184 ng/g. Further, the concentration at 2 h in series [6] was determined as 1710 ng/mL; in series [9], 123 ng/g. In addition, the concentration at 4 h in series [7] was 439 ng/mL; in series [10], 90 ng/g.
With `CN1CC(N)=N[C@](C)(c2cccc(NC(=O)c3ccc(Cl)cn3)c2)C1=O`, in series [1], the pKa is less than 8.
Same read-out and setting: the figure for `CN1CC(N)=N[C@@](C)(c2cccc(NC(=O)c3ccc(Cl)cn3)c2)C1=O` is less than 8; for `CN1CC(C)(c2cc(NC(=O)c3ccc(Cl)cn3)ccc2F)N=C(N)C1=O` (single isomer, unassigned; enantiomer 1) it is less than 8.
As to `CN1CC(C)(c2cccc(NC(=O)c3ccc(Cl)cn3)c2)N=C(N)C1=O` (racemic) [listing 1 of 2 here], the outcome in the series on Mus musculus [11] and with Mus musculus [12] was inactive.
Consider `CN1CC(C)(c2cc(NC(=O)c3ccc(Cl)cn3)ccc2F)N=C(N)C1=O` (single isomer, unassigned; enantiomer 2), for which the concentration at 2 h in series [13] was found to be 2460 ng/mL; in series [16], 3340 ng/g. For the same molecule, the concentration at 4 h in series [14] stood at 270 ng/mL; in series [17] it was 347 ng/g. The concentration at 1 h in series [15] worked out at 8080 ng/g; in [21], 7140 ng/mL. For the same molecule, the figures for the Activity with Mus musculus [18], with Mus musculus [19] and in the series with Mus musculus [20] were 48%, 67% and 73%, respectively.
With `CN1CC(C)(c2cccc(NC(=O)c3ccc(Cl)cn3)c2)N=C(N)C1=O` (single isomer, unassigned; enantiomer 2), the IC50 on Beta-secretase 1 [2] turned out to be 295 nM; against Beta-secretase 1 [3], 83 nM; on Beta-secretase 1 [4], 85 nM.
In the case of `CN1CC(C)(c2cccc(NC(=O)c3ccc(Cl)cn3)c2)N=C(N)C1=O` (racemic) [listing 2 of 2 here], the Activity in the series with Mus musculus [22] came to 34%. In addition, the IC50 came to 550 nM at Beta-secretase 1 [2], 115 nM against Beta-secretase 1 [3] and 107 nM against Beta-secretase 1 [4]. For the same molecule, the concentration at 1 h came to 993 ng/mL in series [5] and 614 ng/g in series [8]. For the same molecule, the figures for the concentration at 2 h in [6] and in series [9] were 461 ng/mL and 157 ng/g, respectively. For the same molecule, the concentration at 4 h in series [7] came to 200 ng/mL; in series [10] it was 20.5 ng/g.

The values above are taken from ChEMBL document CHEMBL1921778, “Rational design and synthesis of aminopiperazinones as β-secretase (BACE) inhibitors” (Bioorg Med Chem Lett, 2011).
